Results: publication PMC5815829 (Journal of the American Chemical Society, 2017)
Entries after “also recorded” stand apart in the source; their conditions may differ. Where two headings read alike, the source gives them in different places.

What was measured:
H6:s10:loop:GFP = settings: cited from earlier work
s10• H6:s10:loop:GFP = settings: dark; cited from earlier work
[1] = test system: truly truncated H6:GFP: loop:s11; assay: Spontaneous dark reassembly with s11; format: binding; settings: 4 μM protein, 20 μM s11, dark
In short: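 Truncated protein made from intact GFP carrying a sacrificial loop: loop cut by proteolysis, then strand 11 stripped off in 6M Guanidinium-HCl. Protein separated from s11 peptide by size exclusion, refolded by rapid dilution into non-denaturing buffer, then thermally relaxed. 4 µM protein mixed with 20 µM s11 peptide without irradiation. Reassembly followed over time; second-order k reported in M-1s-1.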

H6:GFP: loop:s11•s11 = settings: excess replacement peptide s11^222Q; cited from earlier work
H6:GFP: loop:s11 = settings: His-tag retained, cited from earlier work
s10• H6:GFP: loop:s11 = assay: Displacement of bound s10 by excess s11; format: binding; settings: excess s11 added to isolated complex; data not shown

NHYLSTQSVLS [s10]
reassembly with s10 in the dark (H6:s10:loop:GFP): readily reassembles
spontaneous off-rate of strand 10 (s10• H6:s10:loop:GFP): very slow

HMVLLEFVTAA [s11]
rate constant k of spontaneous reassembly with s11 in the dark [1]: 1.2 × 10^0 M^−1 s^−1
spontaneous off-rate of strand 11 (H6:GFP: loop:s11•s11): effectively zero
binding of s11 in the dark (H6:GFP: loop:s11; listed as native peptide): unable to displace the H6 slotted into this groove until it is vacated following light activation
binding of s11 in the dark (H6:GFP: loop:s11): unable to bind s11 in the dark; also recorded: does not rebind added synthetic strand 11 (s11) spontaneously in the dark
displacement of bound s10 (s10• H6:GFP: loop:s11): able to displace the bound s10, and light accelerates this process
